Only some compounds are listed: those with a hit (about 9.2% of all), similar ones and a draw of the others.
HUVEC inhibit: inhibitors of human endothelial cell proliferation; HUVEC proliferation, CellTiter-Glo luminescence, 72 h; hits give low values; viability, % at 10 µM (by protocol); 1.1% of 86,000 active;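 active means viability at or below 30%; inactive means viability above 30%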;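 further: 100% = median luminescence of DMSO-only cell control wells on each plate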
H69AR inhibit: growth inhibitors of human H69AR lung tumor cells; H69AR lung tumor viability, ATP luminescence, 72 h; hits give low values; viability, % at 10 µM; 6% of 85,000 active; AID 598;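 active means viability at or below 40%; inactive means viability above 40%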;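 further: multidrug resistant small cell line overexpressing MRP-1 efflux transporter; 100% = mean luminescence of untreated control wells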
ERa coact inh: blocks coactivator binding to human estrogen receptor alpha; AID 629; TR-FRET ER-alpha LBD / SRC-1 peptide, estradiol-bound; P03372; 1.7% of 86,000 active; inhibition, % at 25.6 µM; in the data active means inhibition above about 50%;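 further: 0% = receptor plus peptide control and 100% = peptide only without receptor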
Fibroblast inh: blocks proliferation of human lung fibroblasts; LL 47 human lung fibroblast viability, ATP luminescence; hits give low values; 1.1% of 85,000 active; viability, % at 10 µM; AID 719;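 active means viability at or below 50% in the single dose screen; inactive means viability above 50%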;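 further: compound exposure lasted 72 h before the ATP readout; 100% = median luminescence of untreated cell-only wells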
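Assay system: human lung fibroblast line LL 47, low passage. Input: 1,150 fibroblasts seeded per well. Times: overnight cell rest, 72 h compound treatment at 37 °C. Evaluation: % viability of median cell-only signal. Technique: luminescent ATP detection, CellTiter-Glo. Control set: cell-only wells, no compound.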
ERb SRC1 inh: blocks coactivator binding to human estrogen receptor beta; TR-FRET ER-beta LBD / SRC1-Cy5 peptide binding; receptor agonist-loaded with 1 µM estradiol; AID 633; inhibition, % at 25.6 µM; 1.3% of 86,000 active;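 active means compounds whose percent inhibition of the receptor-coactivator binding signal exceeds about 50% in the single-dose screen, limit read from the data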;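 further: 0% = receptor plus peptide wells without compound and 100% = peptide-only wells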
Target sequence (Q92731 whole entry, looked up, the tested form may be a part): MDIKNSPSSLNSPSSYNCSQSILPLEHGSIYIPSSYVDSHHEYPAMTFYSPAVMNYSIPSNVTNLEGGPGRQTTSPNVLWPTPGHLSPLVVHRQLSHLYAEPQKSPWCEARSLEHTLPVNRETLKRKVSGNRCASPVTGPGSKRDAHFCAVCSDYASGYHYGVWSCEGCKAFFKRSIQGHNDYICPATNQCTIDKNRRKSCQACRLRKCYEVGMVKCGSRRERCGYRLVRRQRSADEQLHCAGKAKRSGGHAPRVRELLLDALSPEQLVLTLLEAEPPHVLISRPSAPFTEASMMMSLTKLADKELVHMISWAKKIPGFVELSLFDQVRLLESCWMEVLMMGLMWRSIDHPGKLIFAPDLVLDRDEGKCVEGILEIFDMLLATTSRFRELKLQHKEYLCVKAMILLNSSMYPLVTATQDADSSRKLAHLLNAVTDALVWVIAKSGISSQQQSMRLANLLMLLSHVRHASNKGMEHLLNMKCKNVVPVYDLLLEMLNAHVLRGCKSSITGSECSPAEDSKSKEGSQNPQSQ
ERa coact pot: ER-alpha (human) coactivator binding potentiation; 1.3% of 86,000 active; P03372; coactivator binding (% of control), % at 25.6 µM; TR-FRET ERalpha-LBD/SRC-Cy5 coactivator binding, 2 h; 100 = basal binding, no effect; AID 639; in the data active means activity above about 200%;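 further: binding measured in presence of low estradiol as agonist stimulus; 0% = peptide alone without receptor and 100% = receptor with peptide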
* hit, by the source's call; [ ] = another dose, or the depositor's remark.

SMILES | HUVEC inhibit | H69AR inhibit | ERa coact inh | Fibroblast inh | ERb SRC1 inh | ERa coact pot
CN1CCc2c(sc3c2C(=O)NC(c2cn(Cc4ccccc4)c4ccccc24)N3)C1 (configuration not stated) | 68 | 3.4* | 90*[fluorescence artefact?] | 53 | 64*[fluorescence artefact?] | 14
CCOC(=O)c1ccc(NC(=O)CCc2nc(-c3ccc(Cl)cc3)no2)cc1 | 57 | 24* | 27 | 92 | -3 | 120
CS(=O)(=O)N1CCN(c2ccccc2NC(=O)c2ccc(-c3ccc(Cl)cc3Cl)o2)CC1 | 89 | 69 | 2 | 97 | 8 | 142
Cc1ccc2[nH]c3c(c2c1)CN(C(=O)CN1CCN(c2ccccc2F)CC1)CC3 | 79 | 75 | -1 | 103 | 6 | 122
CN1C=CC2=C(C#N)C(N)C(C#N)(C#N)[C@H](c3ccccc3)[C@H]2C1 (some centres not stated) | 92 | 77 | -5 | 99 | -3 | 91
CNc1ccc(Br)cc(C(=O)/C=C/c2cccc(OC)c2OC)c1=O | 31 | 5.3* | 42 | 85 | 55*[fluorescence artefact?] | 73
Cc1cc(C(=O)CSc2nnc(-c3ccc(F)cc3)o2)c(C)n1CC1COc2ccccc2O1 (configuration not stated) | 52 | 33* | -11 | 81 | -13 | 83
c1ccc(-c2cn3c(n2)SCC3)cc1 | 99 | 81 | -8 | 104 | -1 | 103
CCCCN(CC)c1nc(-c2ccncc2)nc2ccccc12 | 56 | 20* | 3 | 79 | -15 | 84
CN(CC(=O)NCc1ccco1)S(=O)(=O)c1cccc2cccnc12 | 106 | 89 | -2 | 93 | 9 | 109
CCC(C)OC(=O)c1[nH]c2c(c1C)C(=O)CC(c1ccc(N(C)C)cc1)C2 (configuration not stated) | 75 | 76 | -1 | 101 | 1 | 98
Cc1cc(C)cc(OCC(=O)Nc2ccc(N3CCCC3)cc2)c1 | 99 | 96 | 97*[fluorescence artefact?] | 97 | 71* | 3
CCN(CC)S(=O)(=O)c1ccc(C)c(C)c1 | 90 | 82 | 0 | 100 | -2 | 94
O=C(CCn1c(SCC(=O)NCc2ccco2)nc2ccccc2c1=O)NCCc1ccccc1 | 91 | 97 | 17 | 103 | -3 | 112
CC(C)CC(C(=O)N1CCc2ccccc2C1)N1C(=O)c2ccccc2C1=O (configuration not stated) | 75 | 68 | -2 | 87 | -8 | 90
CCc1ccccc1NC(=O)CSc1nnc([C@@H]2CCCN2C(=O)OC(C)(C)C)o1 | 95 | 2.1* | -7 | 95 | -5 | 143
O=C(Cn1c(-c2cncs2)nc2ccccc21)NCCc1ccccc1 | 101 | 18* | -10 | 99 | -14 | 97
CC1=CC(C)(C)N(S(=O)(=O)c2ccc(F)cc2)c2ccc(C)cc21 | 60 | 22* | 2 | 51 | -6 | 92
OC1(c2cccc(C(F)(F)F)c2)CCN(c2ncnc3c2[nH]c2ccccc23)CC1 | 46 | 19* | -6 | 81 | 0 | 96
COc1ccc(Cc2nnc3n2N=C(c2cc4ccccc4o2)CS3)cc1OC | 82 | 35* | 4 | 94 | 6 | 87
COc1cc(-c2nnc(SCC(=O)c3cc(C)n(CC4CCCO4)c3C)o2)cc(OC)c1OC (configuration not stated) | 88 | 60 | -2 | 92 | 3 | 97
Cc1ccc(Cn2c(=N)c(C(=O)NCc3ccco3)cc3c(=O)n4ccccc4nc32)cc1 | 77 | 49 | 83*[fluorescence artefact?] | 81 | 56*[fluorescence artefact?] | 15
CCN(CC)C(=O)C(C)OC(=O)c1ccc(O)cc1 (configuration not stated) | 104 | 106 | -4 | 105 | -5 | 129
CCCC(C)C1C(C#N)=C(N)Oc2cc(C)oc(=O)c21 (configuration not stated) | 93 | 69 | -15 | 102 | -13 | 102
O=C1CC(c2cccc(Cl)c2)C(n2cncn2)C(=O)C1C1NCCc2ccccc21 (configuration not stated) | 96 | 88 | 9 | 99 | 0 | 111
CCNc1nc(NCC)nc(N2CC(=O)N(CC(=O)OCC)C2=N)n1 | 101 | 86 | -8 | 97 | -10 | 128

High-throughput results: PubChem BioAssay, several laboratories
